Measured values from ChEMBL document CHEMBL2412985, “Peroxisome proliferator-activated receptor delta antagonists inhibit hepatitis C virus RNA replication” (Bioorg Med Chem Lett, 2013).
Activity calls are given as the source filed them. The rule behind the calls is not given here.

species: Homo sapiens; experiment: Selectivity ratio of human PPARdelta to human PPARalpha; settings: not given

SMILES	Selectivity ratio
CCCCOc1ccc(-c2ccc(C(=O)O)cc2C)cc1CNC(=O)c1ccc(C(F)(F)F)cc1	1000

biological target: T1, Peroxisome proliferator-activated receptor delta (Homo sapiens) (UniProt Q03181); experiment: Antagonist activity at human PPARdelta assessed as effect on TIPP-703-induced activity at 10 uM; settings: not given
T1 sequence (whole entry): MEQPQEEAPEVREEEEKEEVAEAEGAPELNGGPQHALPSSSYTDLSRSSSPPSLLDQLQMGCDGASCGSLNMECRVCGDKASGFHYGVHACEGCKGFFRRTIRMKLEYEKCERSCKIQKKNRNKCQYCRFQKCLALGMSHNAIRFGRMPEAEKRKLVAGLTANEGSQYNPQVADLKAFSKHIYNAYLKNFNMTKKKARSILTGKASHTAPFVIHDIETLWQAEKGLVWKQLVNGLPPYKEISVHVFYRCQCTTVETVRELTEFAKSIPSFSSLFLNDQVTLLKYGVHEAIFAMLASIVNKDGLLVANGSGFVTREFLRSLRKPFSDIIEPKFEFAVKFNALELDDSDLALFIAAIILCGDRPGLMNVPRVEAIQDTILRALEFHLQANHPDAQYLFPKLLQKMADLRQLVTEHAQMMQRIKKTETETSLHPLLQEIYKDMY
Outline: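 Antagonism measured as % inhibition of hPPARδ activity stimulated by a co-added hPPAR pan-agonist held at a fixed level of […].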

SMILES	inhibition
NC(=O)c1ncn([C@@H]2O[C@H](CO)[C@@H](O)[C@H]2O)n1 [RIBAVIRIN]	inactive

biological target: T2, Peroxisome proliferator-activated receptor delta (Homo sapiens, UniProt Q03181); experiment: Antagonist activity at human PPARdelta assessed as effect on TIPP-703-induced activity; settings: not given
T2 sequence (Q03181 whole entry): T1 sequence (whole entry)
Outline: (§1)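 Antagonism was measured against stimulation by the hPPAR-pan agonist, with test compound co-applied and the result expressed as % inhibition.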

SMILES	IC50
CCCCOc1ccc(-c2ccc(C(=O)O)nc2)cc1CNC(=O)c1ccc(C(F)(F)F)cc1	Not Active
CCCCOc1ccc(-c2ccc(C)c(C(=O)O)c2)cc1CNC(=O)c1ccc(C(F)(F)F)cc1	Not Active
CCCCOc1ccc(-c2cc(C(=O)O)ccc2C)cc1CNC(=O)c1ccc(C(F)(F)F)cc1	Not Active
CCCCOc1ccc(-c2ccc(C(=O)O)cn2)cc1CNC(=O)c1ccc(C(F)(F)F)cc1	Not Active
CCCCOc1ccc(-c2ccc(C(=O)O)o2)cc1CNC(=O)c1ccc(C(F)(F)F)cc1	Not Active

same assay, conditions: read-out: IC50

SMILES	IC50 [µM]
CCOc1ccc(-c2ccc(C(=O)O)cc2C)cc1CNC(=O)c1ccc(C(F)(F)F)cc1F	0.028
CCCCCOc1ccc(-c2ccc(C(=O)O)cc2C)cc1CNC(=O)c1ccc(C(F)(F)F)cc1F	0.092
CCCOc1ccc(-c2ccc(C(=O)O)cc2C)cc1CNC(=O)c1ccc(C(F)(F)F)cc1F	0.029
O=C(Nc1ccncc1)c1cc([N+](=O)[O-])ccc1Cl	> 10
CCCCOc1ccc(-c2ccc(C(=O)O)cc2Cl)cc1CNC(=O)c1ccc(C(F)(F)F)cc1	0.013
CCCCOc1ccc(-c2ccc(C(=O)O)cc2C)cc1CNC(=O)c1ccc(C(F)(F)F)cc1	0.019
CCCCOc1ccc(-c2ccc(C(=O)O)cc2F)cc1CNC(=O)c1ccc(C(F)(F)F)cc1	0.1

biological target: T3, Peroxisome proliferator-activated receptor alpha (Homo sapiens) (UniProt Q07869); experiment: Antagonist activity at human PPARalpha assessed as effect on TIPP-703-induced activity at 10 uM; settings: not given; outline: as §1
T3 sequence (whole entry): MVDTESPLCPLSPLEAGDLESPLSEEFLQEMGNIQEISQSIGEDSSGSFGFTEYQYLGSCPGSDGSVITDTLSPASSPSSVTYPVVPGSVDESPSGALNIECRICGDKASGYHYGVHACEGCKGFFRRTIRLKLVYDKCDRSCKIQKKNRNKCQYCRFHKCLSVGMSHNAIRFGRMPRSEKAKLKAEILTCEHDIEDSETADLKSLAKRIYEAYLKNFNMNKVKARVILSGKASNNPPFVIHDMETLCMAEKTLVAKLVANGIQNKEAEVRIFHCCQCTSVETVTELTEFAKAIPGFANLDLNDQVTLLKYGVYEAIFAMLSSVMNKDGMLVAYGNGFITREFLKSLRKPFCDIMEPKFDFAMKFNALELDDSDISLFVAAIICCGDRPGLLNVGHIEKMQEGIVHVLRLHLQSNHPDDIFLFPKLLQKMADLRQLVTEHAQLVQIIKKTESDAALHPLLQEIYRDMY

SMILES	inhibition [%]
CCOc1ccc(-c2ccc(C(=O)O)cc2C)cc1CNC(=O)c1ccc(C(F)(F)F)cc1F	49.5
CCCCCOc1ccc(-c2ccc(C(=O)O)cc2C)cc1CNC(=O)c1ccc(C(F)(F)F)cc1F	23.3
CCCOc1ccc(-c2ccc(C(=O)O)cc2C)cc1CNC(=O)c1ccc(C(F)(F)F)cc1F	49.5
O=C(Nc1ccncc1)c1cc([N+](=O)[O-])ccc1Cl	31.8
CCCCOc1ccc(-c2ccc(C(=O)O)cc2Cl)cc1CNC(=O)c1ccc(C(F)(F)F)cc1	30.7
CCCCOc1ccc(-c2ccc(C(=O)O)cc2C)cc1CNC(=O)c1ccc(C(F)(F)F)cc1	12.6
CCCCOc1ccc(-c2ccc(C(=O)O)cc2F)cc1CNC(=O)c1ccc(C(F)(F)F)cc1	25.4

test system: not listed separately; experiment: Selectivity index, ratio of CC50 for […] OR6 cells to ED50 for HCV; settings: not given
Outline: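 SI was calculated as CC₅₀ (WST-1 viability of OR6 cells, 72 h) divided by EC₅₀ (HCV replicon Renilla luciferase inhibition, 72 h).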

SMILES	Selectivity Index
CCOc1ccc(-c2ccc(C(=O)O)cc2C)cc1CNC(=O)c1ccc(C(F)(F)F)cc1F	10
CCCCCOc1ccc(-c2ccc(C(=O)O)cc2C)cc1CNC(=O)c1ccc(C(F)(F)F)cc1F	5
CCCOc1ccc(-c2ccc(C(=O)O)cc2C)cc1CNC(=O)c1ccc(C(F)(F)F)cc1F	11
O=C(Nc1ccncc1)c1cc([N+](=O)[O-])ccc1Cl	0.55
NC(=O)c1ncn([C@@H]2O[C@H](CO)[C@@H](O)[C@H]2O)n1 [RIBAVIRIN]	18
CCCCOc1ccc(-c2ccc(C(=O)O)cc2Cl)cc1CNC(=O)c1ccc(C(F)(F)F)cc1	1.8
CCCCOc1ccc(-c2ccc(C(=O)O)cc2C)cc1CNC(=O)c1ccc(C(F)(F)F)cc1	11
CCCCOc1ccc(-c2ccc(C(=O)O)cc2F)cc1CNC(=O)c1ccc(C(F)(F)F)cc1	2.1

test system: Hepatitis C virus; experiment: Antiviral activity against HCV infected in […] OR6 cells assessed as inhibition of viral RNA replication after 72 hrs by luciferase reporter gene assay; type: functional; settings: Hepacivirus hominis
Outline: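 OR6 cells carry genome-length HCV RNA with a Renilla luciferase reporter. Cells were plated at 2 × 10⁴ per well, at least in triplicate, and cultured 24 h. They were then exposed to compound for 72 h, lysed in Renilla lysis reagent, and luciferase activity was read. The top test concentration was set from prior WST-1 viability at about 80% relative activity.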

SMILES	Activity	ED50	inhibition
COC(=O)c1sccc1S(=O)(=O)Nc1ccc(Nc2ccccc2)cc1OC	inactive	–	–
CCCCOc1ccc(-c2ccc(C(=O)O)nc2)cc1CNC(=O)c1ccc(C(F)(F)F)cc1	–	inactive	–
CCCCOc1ccc(-c2ccc(C)c(C(=O)O)c2)cc1CNC(=O)c1ccc(C(F)(F)F)cc1	–	inactive	–
CCCCOc1ccc(-c2cc(C(=O)O)ccc2C)cc1CNC(=O)c1ccc(C(F)(F)F)cc1	–	inactive	–
CCCCOc1ccc(-c2ccc(C(=O)O)cc2C)cc1CNC(=O)c1ccc(C(F)(F)F)cc1	–	–	Dose-dependent effect
CCCCOc1ccc(-c2ccc(C(=O)O)cn2)cc1CNC(=O)c1ccc(C(F)(F)F)cc1	–	inactive	–
CCCCOc1ccc(-c2ccc(C(=O)O)o2)cc1CNC(=O)c1ccc(C(F)(F)F)cc1	–	inactive	–

same assay, conditions: OR6, 72 h, read-out: ED50 (the source's name)

SMILES	EC50 [µM]
CCOc1ccc(-c2ccc(C(=O)O)cc2C)cc1CNC(=O)c1ccc(C(F)(F)F)cc1F	0.39
CCCCCOc1ccc(-c2ccc(C(=O)O)cc2C)cc1CNC(=O)c1ccc(C(F)(F)F)cc1F	0.53
CCCOc1ccc(-c2ccc(C(=O)O)cc2C)cc1CNC(=O)c1ccc(C(F)(F)F)cc1F	0.22
O=C(Nc1ccncc1)c1cc([N+](=O)[O-])ccc1Cl	4.9
NC(=O)c1ncn([C@@H]2O[C@H](CO)[C@@H](O)[C@H]2O)n1 [RIBAVIRIN]	5.6
CCCCOc1ccc(-c2ccc(C(=O)O)cc2Cl)cc1CNC(=O)c1ccc(C(F)(F)F)cc1	1.8
CCCCOc1ccc(-c2ccc(C(=O)O)cc2C)cc1CNC(=O)c1ccc(C(F)(F)F)cc1	0.22
CCCCOc1ccc(-c2ccc(C(=O)O)cc2F)cc1CNC(=O)c1ccc(C(F)(F)F)cc1	3.9

test system: not listed separately; experiment: Cytotoxicity against […] OR6 cells after 72 hrs by WST1 assay; type: cell-based; settings: not given
Outline: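 OR6 cells were seeded at 1 × 10³ per well in triplicate and treated at three or four concentrations for 72 h. Viability was read by WST-1 proliferation assay, and CC₅₀ was determined.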

SMILES	CC50 at 72 h [µM]
CCOc1ccc(-c2ccc(C(=O)O)cc2C)cc1CNC(=O)c1ccc(C(F)(F)F)cc1F	3.9
CCCCCOc1ccc(-c2ccc(C(=O)O)cc2C)cc1CNC(=O)c1ccc(C(F)(F)F)cc1F	2.7
CCCOc1ccc(-c2ccc(C(=O)O)cc2C)cc1CNC(=O)c1ccc(C(F)(F)F)cc1F	2.2
O=C(Nc1ccncc1)c1cc([N+](=O)[O-])ccc1Cl	2.7
NC(=O)c1ncn([C@@H]2O[C@H](CO)[C@@H](O)[C@H]2O)n1 [RIBAVIRIN]	100
CCCCOc1ccc(-c2ccc(C(=O)O)cc2Cl)cc1CNC(=O)c1ccc(C(F)(F)F)cc1	3.2
CCCCOc1ccc(-c2ccc(C(=O)O)cc2C)cc1CNC(=O)c1ccc(C(F)(F)F)cc1	2.5
CCCCOc1ccc(-c2ccc(C(=O)O)cc2F)cc1CNC(=O)c1ccc(C(F)(F)F)cc1	8.1
